According to ChEMBL document CHEMBL5032510, “Identification of Novel Fused Heteroaromatics-Based MALT1 Inhibitors by High-Throughput Screening to Treat B Cell Lymphoma” (J Med Chem, 2021):
Calls of active or inactive are those of the source. The rule behind the calls is not given here.

Assays:
OCI-Ly1 [1] = test: Antiproliferative activity against human OCI-Ly1 cells assessed as inhibition of cell growth incubated for 72 hrs by Celltiter-Glo luminescent assay; format: functional
Summary of the method: (§1)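 Exponentially growing cells were seeded at 1 × 10⁴ per 100 μL. HBL-1 and TMD8 were kept in RPMI with 10% FBS, 2 mM glutamine and 10 mM HEPES; OCI-LY1 in Iscove's medium with 20% FBS; all at 37 °C and 5% CO2. Cells were exposed to DMSO or 2-fold serial dilutions from 100 μM for 72 h, in triplicate on one plate. CellTiter-Glo luminescence was read after 1 h. Growth inhibition was calculated against control, accounting for initial cell number, and GI50 was fitted.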

[2] = Toxicity in NCG mouse xenografted with human TMD8 cells assessed as diarrhea at 30 mg/kg/day, ip measured for 13 days; settings: in vivo, 312 h
[3] = Tmax in CD-1 mouse at 10 mg/kg, po by LC-MS/MS analysis; format: ADME, organism-based; settings: in vivo
Summary of the method: (§2)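 Male ICR (CD-1) mice (n = 9). Compound formulated in 5% DMSO + 5% Tween-80 in 90% saline and dosed 10 mg/kg po, 1 mg/kg ip or 1 mg/kg iv. Blood drawn from the jugular vein at set time points and held on ice. Plasma separated by centrifugation and stored at −80 °C before parameter derivation.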

[4] = AUC (0 to t) in CD-1 mouse at 10 mg/kg, po by LC-MS/MS analysis; format: ADME, organism-based; set-up: dose 10 mg/kg; settings: in vivo
Summary of the method: (§3)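 Compound formulated in 5% DMSO + 5% Tween-80 in 90% saline and given to male ICR (CD-1) mice (n = 9) at 10 mg/kg po, 1 mg/kg ip or 1 mg/kg iv. Blood was drawn via the jugular vein at set time points and held on ice. Plasma was separated by centrifugation and stored at −80 °C before PK parameters were derived.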

[5] = Induction of apoptosis in human HBL1 cells assessed as early apoptotic cells at 10 uM measured after 24 hrs by Annexin V-FITC/ Propidium iodide staining based flow cytometry (reference value: 4.85%); format: functional
TMD8 [6] = test: Induction of apoptosis in human TMD8 cells assessed as early apoptotic cells at 10 uM measured after 24 hrs by Annexin V-FITC/ Propidium iodide staining based flow cytometry (reference value: 6.97%); format: functional
[7] = Antiproliferative activity against human HBL1 cells assessed as inhibition of cell growth incubated for 72 hrs by Celltiter-Glo luminescent assay; format: functional; summary of the method: as §1
OCI-Ly1 [8] = test: Induction of apoptosis in human OCI-Ly1 cells assessed as viable cells at 10 uM measured after 24 hrs by Annexin V-FITC/ Propidium iodide staining based flow cytometry (reference value: 97.8%); format: functional; settings: read-out: Activity
OCI-Ly1 [9] = test: Induction of apoptosis in human OCI-Ly1 cells assessed as late apoptotic cells at 5 uM measured after 24 hrs by Annexin V-FITC/ Propidium iodide staining based flow cytometry (reference value: 0.548%); format: functional
[10] = target: T1, Mucosa-associated lymphoid tissue lymphoma translocation protein 1 (Homo sapiens) (UniProt Q9UDY8); test: Inhibition of MALT1 in human TMD8 cells assessed as decrease in RelB substrate cleavage at 8 uM preincubated for 30 mins followed by proteosome inhibitor MG-132 addition and measured after 2 hrs by Western blot analysis; format: cell-based; settings: time 2.5 hrs
T1 sequence (whole entry): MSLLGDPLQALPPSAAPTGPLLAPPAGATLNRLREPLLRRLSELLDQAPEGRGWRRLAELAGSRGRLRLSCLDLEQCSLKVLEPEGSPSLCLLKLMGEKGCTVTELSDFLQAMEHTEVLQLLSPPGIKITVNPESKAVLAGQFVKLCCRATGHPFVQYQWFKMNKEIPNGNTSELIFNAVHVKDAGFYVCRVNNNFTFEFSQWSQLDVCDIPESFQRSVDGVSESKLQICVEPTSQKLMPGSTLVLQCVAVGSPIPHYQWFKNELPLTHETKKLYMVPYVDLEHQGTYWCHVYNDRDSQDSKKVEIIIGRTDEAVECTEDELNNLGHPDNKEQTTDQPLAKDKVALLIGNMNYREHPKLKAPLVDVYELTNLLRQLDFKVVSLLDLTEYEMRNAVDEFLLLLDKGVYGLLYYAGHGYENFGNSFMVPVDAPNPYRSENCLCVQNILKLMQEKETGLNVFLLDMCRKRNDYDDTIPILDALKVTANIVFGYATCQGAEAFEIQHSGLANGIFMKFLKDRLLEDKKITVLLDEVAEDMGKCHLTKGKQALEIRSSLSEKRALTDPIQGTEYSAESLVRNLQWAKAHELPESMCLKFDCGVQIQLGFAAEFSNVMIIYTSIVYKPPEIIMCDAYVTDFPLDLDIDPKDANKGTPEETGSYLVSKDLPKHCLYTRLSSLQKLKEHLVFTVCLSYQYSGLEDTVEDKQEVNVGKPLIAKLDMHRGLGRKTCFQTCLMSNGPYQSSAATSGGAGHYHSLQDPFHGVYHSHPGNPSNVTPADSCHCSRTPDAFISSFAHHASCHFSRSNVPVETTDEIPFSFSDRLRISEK
Summary of the method: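 Cells were grown in RPMI with 10% FBS, 2 mM glutamine and 10 mM HEPES at 37 °C, 5% CO₂. Pretreated 30 min with compound (4 and 8 μM), then 10 μM MG-132 for 2 h. 20−75 μg total protein run on SDS-PAGE, blotted to PVDF, probed for RelB, detected by HRP chemiluminescence. β-actin was the loading control.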

[11] = MRT (0 to t) in CD-1 mouse at 1 mg/kg, ip by LC-MS/MS analysis; format: ADME, organism-based; settings: in vivo; summary of the method: as §2
HBL1 = test: Induction of apoptosis in human HBL1 cells assessed as increase in cleaved PARP level measured after 12 hrs by Western blot analysis; format: functional, cell-based
Summary of the method: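 HBL1, TMD8 or OCI-LY1 cells were exposed to DMSO or compound for 12 h. Cleaved PARP and caspase-3 were probed by western blot with HRP-conjugated secondary antibodies and chemiluminescent detection. Each lane held 20−75 μg total protein.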

OCI-Ly1 [12] = test: Induction of apoptosis in human OCI-Ly1 cells assessed as early apoptotic cells at 5 uM measured after 24 hrs by Annexin V-FITC/ Propidium iodide staining based flow cytometry (reference value: 1.29%); format: functional
[13] = Cmax in CD-1 mouse at 1 mg/kg, ip by LC-MS/MS analysis; format: ADME, organism-based; set-up: route intraperitoneal, dose 1 mg/kg; settings: in vivo; summary of the method: as §3
[14] = Toxicity in NCG mouse xenografted with human TMD8 cells assessed as emaciation at 30 mg/kg/day, ip measured for 13 days; settings: in vivo, 312 h
[15] = Toxicity in NCG mouse xenografted with human TMD8 cells assessed as body weight loss at 30 mg/kg/day, ip measured for 13 days; settings: in vivo, 312 h
OCI-Ly1 [16] = test: Induction of apoptosis in human OCI-Ly1 cells assessed as dead cells at 10 uM measured after 24 hrs by Annexin V-FITC/ Propidium iodide staining based flow cytometry (reference value: 0.365%); format: functional
TMD8 [17] = test: Induction of apoptosis in human TMD8 cells assessed as viable cells at 2 uM measured after 24 hrs by Annexin V-FITC/ Propidium iodide staining based flow cytometry (reference value: 90.8%); format: functional; settings: read-out: Activity

What does the source list for `COc1ccc(OC)c(NC(=O)c2sc(=S)n(-c3ccc(C(F)(F)F)cc3)c2NC(=O)CCl)c1`?
GI50 (OCI-Ly1 [1]): 10.7 µM; Activity [2]: Non-Toxic; Tmax [3]: 3 h; AUC(0-t) [4]: 11200 ng·h/mL; Activity [5]: 57.8%; Activity (TMD8 [6]): 53.1%; GI50 [7]: 1 µM; viability at 10 µM (OCI-Ly1 [8]): 95.5%; Activity (OCI-Ly1 [9]): 0.774%; inhibition [10]: Active; MRT last [11]: 5.95 h; Activity (HBL1): Dose-Dependent Effect; Activity (OCI-Ly1 [12]): 1.6%; Cmax [13]: 336 ng/mL; Activity [14]: Non-Toxic; Activity [15]: Non-Toxic; Activity (OCI-Ly1 [16]): 0.337%; viability at 2 µM (TMD8 [17]): 89.4%
